This is an account of results in ChEMBL document CHEMBL2331221, “Potent elastase inhibitors from cyanobacteria: structural basis and mechanisms mediating cytoprotective and anti-inflammatory effects in bronchial epithelial cells” (J Med Chem, 2013).

Structures are written as SMILES. Calls of active or inactive are those of the source. The calls are words filed in the database; no cut-off is given here. Bounds are passed on as bounds.

What is called IC50 is the point on the concentration scale where inhibition reaches its midpoint.

Test [1] can be described thus: Inhibition of human pancreatic chymotrypsin assessed as proteolysis using N-succinyl-Ala-Ala-Pro-Phe-p-nitroanilide substrate incubated for 30 mins prior to substrate addition.
The nature of test [2]: Inhibition of bovine pancreatic chymotrypsin assessed as proteolysis using N-succinyl-Gly-Gly-Phe-p-nitroanilide substrate incubated for 30 mins prior to substrate addition. Also noted: species or system Bos taurus.
The species entered for test [3] is Homo sapiens. Nature of the test: Inhibition of human pancreatic chymotrypsin assessed as proteolysis using N-succinyl-Ala-Ala-Pro-Phe-p-nitroanilide substrate incubated at 10 uM for 30 mins prior to substrate addition. Also noted: scale not given: the % may be the effect or the level left. The method in brief: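 Pancreatic chymotrypsin, bovine at 100 μg/mL or human at 50 μg/mL; reaction buffer, enzyme and inhibitor (DMSO) incubated 30 min at room temperature, then substrate added (bovine: N-succinyl-Gly-Gly-Phe-pNA; human: N-succinyl-Ala-Ala-Pro-Phe-pNA). Absorbance read at 405 nm; activity from reaction slope relative to solvent control.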

The target of test [4] is T1, Neutrophil elastase (Homo sapiens) (UniProt P08246).
T1 sequence (whole entry): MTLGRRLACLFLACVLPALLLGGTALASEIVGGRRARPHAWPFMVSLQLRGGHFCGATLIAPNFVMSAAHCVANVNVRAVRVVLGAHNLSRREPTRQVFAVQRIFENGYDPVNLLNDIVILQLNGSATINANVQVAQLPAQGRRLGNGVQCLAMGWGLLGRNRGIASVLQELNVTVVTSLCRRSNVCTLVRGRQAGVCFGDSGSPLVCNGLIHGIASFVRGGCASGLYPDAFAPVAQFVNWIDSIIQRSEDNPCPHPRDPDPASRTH
The settings on record: BEAS2B, 100 uM.

Test [5] deals with T1, Neutrophil elastase (Homo sapiens). Particulars: BEAS2B, 100 uM. This is another data set of the same source.
The target is the same in test [6]. Particulars: BEAS2B, 100 uM. This is another data set of the same source.
Test [7] is described as follows: Inhibition of porcine pancreatic elastase assessed as proteolysis using N-succinyl-Ala-Ala-Ala-p-nitroanilide substrate incubated for 15 mins prior to substrate addition measured every 30 seconds. Also noted: species or system Sus scrofa.
Test [8] can be described thus: Antiproteolytic activity against elastase (unknown origin). Also noted: species or system Homo sapiens. The method in brief: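 Inhibitor in DMSO pre-incubated with elastase in Tris-HCl pH 8.0 for 15 min at room temperature. Reaction started with N-succinyl-Ala-Ala-Ala-p-nitroanilide (2 mM in the added substrate solution). Absorbance at 405 nm read every 30 s. Activity is the initial slope of each progress curve, as percent of the uninhibited reaction.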

As to `CC(C)(C)C(=O)Oc1ccc(S(=O)(=O)Nc2ccccc2C(=O)NCC(=O)O)cc1`, the IC50 in test [1] is greater than 10 µM; in test [2] it was 4.08 µM; in test [7] it was 2.81 µM. In addition, in test [3], the Activity amounted to 55.1%. The inhibition result in test [4], in test [5] and in test [6] was “Active” throughout.

For `C/C=C1\NC(=O)[C@@H](NC(=O)[C@H](CCc2ccc(O)cc2)NC(=O)[C@H](C)NC(=O)[C@H](O)COS(=O)(=O)O)[C@@H](C)OC(=O)[C@H](C(C)C)NC(=O)[C@H](Cc2ccc(O)cc2)N(C)C(=O)[C@H](Cc2ccccc2)N2C(=O)[C@H](CC[C@H]2O)NC1=O` [LYNGBYASTATIN 4], the IC50 in test [1] is greater than 10 µM. Moreover, the Activity in test [3] was 72.2%.

Regarding `C/C=C1\NC(=O)[C@@H](NC(=O)[C@@H](NC(=O)[C@H](C)NC(C)=O)C(C)C)[C@@H](C)OC(=O)[C@H](C(C)C)NC(=O)[C@H](Cc2ccc(O)cc2)N(C)C(=O)[C@H](Cc2ccccc2)N2C(=O)[C@H](CC[C@H]2O)NC1=O` [LYNGBYASTATIN 8], the 50% inhibitory concentration (IC50) in test [8] amounted to 0.12 µM.

Turning to `C/C=C1\NC(=O)[C@@H](NC(=O)[C@@H](NC(=O)[C@H](C)NC(=O)CCC)C(C)C)[C@@H](C)OC(=O)[C@H](C(C)C)NC(=O)[C@H](Cc2ccc(O)cc2)N(C)C(=O)[C@H](Cc2ccccc2)N2C(=O)[C@H](CC[C@H]2O)NC1=O` [LYNGBYASTATIN 9], in test [8], the IC50 turned out to be 0.12 µM.

Take `C/C=C1\NC(=O)[C@@H](NC(=O)[C@@H](NC(=O)[C@@H](COS(=O)(=O)O)OC)C(C)C)[C@@H](C)OC(=O)[C@H](C(C)C)NC(=O)[C@H](Cc2ccccc2)N(C)C(=O)[C@H](Cc2ccccc2)N2C(=O)[C@H](CC[C@H]2O)NC1=O` [symplostatin 6]: in test [1], the IC50 is greater than 10 µM. Further, in test [3], the Activity amounted to 90.6%.

As to `C/C=C1\NC(=O)[C@@H](NC(=O)[C@@H](NC(=O)[C@@H](COS(=O)(=O)O)OC)[C@@H](C)CC)[C@@H](C)OC(=O)[C@H]([C@H](C)CC)NC(=O)[C@H](Cc2ccccc2)N(C)C(=O)[C@H](Cc2ccccc2)N2C(=O)[C@H](CC[C@H]2O)NC1=O` [symplostatin 7], in test [1], the IC50 is greater than 10 µM. Besides, the Activity in test [3] was 70.7%.

`C/C=C1\NC(=O)[C@@H](NC(=O)[C@@H](NC(=O)[C@@H](COS(=O)(=O)O)OC)C(C)C)[C@@H](C)OC(=O)[C@H]([C@H](C)CC)NC(=O)[C@H](Cc2ccc(O)cc2)N(C)C(=O)[C@H](Cc2ccccc2)N2C(=O)[C@H](CC[C@H]2O)NC1=O` [symplostatin 8]: the concentration for half-maximal inhibition (IC50) in test [1] is greater than 10 µM. The Activity in test [3] turned out to be 69%.

`C/C=C1\NC(=O)[C@@H](NC(=O)[C@@H](NC(=O)[C@@H](COS(=O)(=O)O)OC)C(C)C)[C@@H](C)OC(=O)[C@H](C(C)C)NC(=O)[C@H](Cc2ccc(O)cc2)N(C)C(=O)[C@H](Cc2ccccc2)N2C(=O)[C@H](CC[C@H]2O)NC1=O` [symplostatin 9]: the IC50 in test [1] is greater than 10 µM. Also, the Activity in test [3] came to 73.9%.

Turning to `C/C=C1\NC(=O)[C@@H](NC(=O)[C@@H](NC(=O)[C@@H](COS(=O)(=O)O)OC)[C@@H](C)CC)[C@@H](C)OC(=O)[C@H]([C@H](C)CC)NC(=O)[C@H](Cc2ccc(O)cc2)N(C)C(=O)[C@H](Cc2ccccc2)N2C(=O)[C@H](CC[C@H]2O)NC1=O` [symplostatin 10], in test [1], the IC50 is greater than 10 µM. In addition, the Activity in test [3] worked out at 79.4%.
